ChEMBL document CHEMBL1130227, “(S)-homo-AMPA, a specific agonist at the mGlu6 subtype of metabotropic glutamic acid receptors” (J Med Chem, 1997)
pEC50, pIC50: −log10 of the molar value.

Legend:
[1] = biological target: Metabotropic glutamate receptor 2 (Rattus norvegicus, UniProt P31421); test: Effect on Metabotropic glutamate receptor 2
Summary of the method: (§1)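 Stably transfected CHO cells grown in DMEM with 2 mM glutamine, 1% proline and 10% dialyzed FCS, at 37 °C in 5% CO2. Cells seeded 2 days before assay. Ligand tested at 1 mM, both alone and with 30 μM (S)-Glu. Each experiment run at least twice in triplicate.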

[2] = biological target: Metabotropic glutamate receptor 4 (Rattus norvegicus, UniProt P31423); test: Effect on Metabotropic glutamate receptor 4
Summary of the method: (§2)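 Stably transfected CHO cells (mGlu3, mGlu4a or mGlu6) incubated 10 min in PBS with ligand, 10 μM forskolin and 1 mM IBMX. cAMP measured by RIA; agonism taken as percent decrease of forskolin-induced cAMP versus control. For antagonism, 20 min preincubation with ligand in PBS/1 mM IBMX, then 10 min with ligand plus 30 μM (S)-Glu, forskolin and IBMX. EC50 ± SEM from at least two independent experiments in triplicate.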

[3] = biological target: Metabotropic glutamate receptor 1 (Rattus norvegicus, UniProt P23385); test: Effect on Metabotropic glutamate receptor 1
Summary of the method: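 CHO cells stably expressing mGlu1a, plated two days before assay and labelled with [3H]inositol (2 μCi/mL) for 24 h. Ligand given in PBS–LiCl for 20 min; read-out is 3H mono-, bis- and tris-inositol phosphates separated by ion exchange, expressed as fold increase over control. For antagonism, a 20 min ligand preincubation was followed by ligand plus 30 μM (S)-Glu. At least two experiments, each in triplicate.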

[4] = biological target: Metabotropic glutamate receptor 6 (Rattus norvegicus, UniProt P35349); test: Effect on Metabotropic glutamate receptor 6; summary of the method: as §2
[5] = biological target: Metabotropic glutamate receptor 7 (Rattus norvegicus, UniProt P35400); test: Effect on Metabotropic glutamate receptor 7
Summary of the method: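 mGlu7-expressing CHO cells run in the forskolin (10 μM)/IBMX (1 mM) cAMP assay for 10 min, with cAMP measured by RIA as percent inhibition. Test ligand at 10 mM. For antagonism, 20 min preincubation, then ligand plus 1 mM (S)-AP4 as the agonist. Run at least twice in triplicate.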

[6] = biological target: Metabotropic glutamate receptor 3 (Rattus norvegicus, UniProt P31422); test: Effect on Metabotropic glutamate receptor 3; summary of the method: as §2
[7] = biological target: Metabotropic glutamate receptor 5 (Rattus norvegicus, UniProt P31424); test: Effect on Metabotropic glutamate receptor 5; summary of the method: as §1
Glutamate NMDA receptor = test: Inhibitory activity against N-methyl-D-aspartate glutamate receptor; type: protein-complex assay

Sequence of Metabotropic glutamate receptor 5 (P31424 whole entry): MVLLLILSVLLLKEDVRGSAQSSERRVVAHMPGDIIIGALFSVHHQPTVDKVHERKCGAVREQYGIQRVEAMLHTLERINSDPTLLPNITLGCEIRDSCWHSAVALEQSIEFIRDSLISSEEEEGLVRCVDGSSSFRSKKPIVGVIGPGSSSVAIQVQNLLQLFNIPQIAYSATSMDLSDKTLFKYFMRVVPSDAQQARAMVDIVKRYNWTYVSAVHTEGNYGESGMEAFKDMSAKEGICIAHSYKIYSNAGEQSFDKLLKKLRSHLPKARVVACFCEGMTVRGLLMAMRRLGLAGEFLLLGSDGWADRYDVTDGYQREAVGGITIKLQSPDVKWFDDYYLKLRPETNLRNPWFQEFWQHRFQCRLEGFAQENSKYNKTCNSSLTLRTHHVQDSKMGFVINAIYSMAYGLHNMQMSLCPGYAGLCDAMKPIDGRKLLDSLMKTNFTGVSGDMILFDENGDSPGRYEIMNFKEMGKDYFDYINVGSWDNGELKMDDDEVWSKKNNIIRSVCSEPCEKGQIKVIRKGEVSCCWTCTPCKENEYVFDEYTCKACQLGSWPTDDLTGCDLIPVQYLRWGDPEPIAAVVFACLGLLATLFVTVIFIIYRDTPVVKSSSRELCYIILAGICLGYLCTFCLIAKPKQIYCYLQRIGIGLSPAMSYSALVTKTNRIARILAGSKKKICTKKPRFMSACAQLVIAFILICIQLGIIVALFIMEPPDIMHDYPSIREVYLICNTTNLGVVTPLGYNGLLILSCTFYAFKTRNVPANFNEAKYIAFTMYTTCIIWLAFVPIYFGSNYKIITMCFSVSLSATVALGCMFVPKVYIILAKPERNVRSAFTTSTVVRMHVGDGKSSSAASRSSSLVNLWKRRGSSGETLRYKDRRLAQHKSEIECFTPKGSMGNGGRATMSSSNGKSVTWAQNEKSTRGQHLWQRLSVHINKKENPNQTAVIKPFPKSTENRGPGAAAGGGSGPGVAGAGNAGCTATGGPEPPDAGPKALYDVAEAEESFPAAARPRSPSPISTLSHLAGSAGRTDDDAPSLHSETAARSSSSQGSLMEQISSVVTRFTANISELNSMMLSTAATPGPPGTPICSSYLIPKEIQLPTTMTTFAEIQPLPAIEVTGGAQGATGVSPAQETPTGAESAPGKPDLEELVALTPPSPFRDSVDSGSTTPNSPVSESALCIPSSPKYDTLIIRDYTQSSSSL
Sequence of Metabotropic glutamate receptor 2 (P31421 whole entry): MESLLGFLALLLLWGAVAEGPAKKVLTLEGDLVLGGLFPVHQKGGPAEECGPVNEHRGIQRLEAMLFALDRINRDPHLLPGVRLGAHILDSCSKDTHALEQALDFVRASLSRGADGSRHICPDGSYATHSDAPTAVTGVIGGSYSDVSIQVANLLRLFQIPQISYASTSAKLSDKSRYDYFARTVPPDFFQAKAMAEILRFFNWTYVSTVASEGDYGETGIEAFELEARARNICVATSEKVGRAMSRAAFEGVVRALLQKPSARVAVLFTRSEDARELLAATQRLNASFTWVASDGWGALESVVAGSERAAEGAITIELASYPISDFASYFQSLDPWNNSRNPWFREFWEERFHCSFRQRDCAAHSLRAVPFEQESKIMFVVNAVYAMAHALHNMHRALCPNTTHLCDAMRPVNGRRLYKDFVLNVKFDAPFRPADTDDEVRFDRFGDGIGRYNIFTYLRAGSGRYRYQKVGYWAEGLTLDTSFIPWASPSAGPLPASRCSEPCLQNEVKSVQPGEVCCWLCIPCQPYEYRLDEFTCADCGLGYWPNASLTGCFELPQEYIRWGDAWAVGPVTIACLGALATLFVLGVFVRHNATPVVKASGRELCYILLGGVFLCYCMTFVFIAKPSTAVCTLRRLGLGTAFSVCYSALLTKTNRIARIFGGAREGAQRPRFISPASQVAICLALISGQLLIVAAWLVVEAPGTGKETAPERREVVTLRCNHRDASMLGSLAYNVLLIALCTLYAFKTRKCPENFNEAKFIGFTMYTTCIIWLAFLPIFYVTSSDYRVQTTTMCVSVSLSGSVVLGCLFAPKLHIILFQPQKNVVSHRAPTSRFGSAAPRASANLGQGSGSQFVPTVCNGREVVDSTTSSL
Sequence of Metabotropic glutamate receptor 1 (P23385 whole entry): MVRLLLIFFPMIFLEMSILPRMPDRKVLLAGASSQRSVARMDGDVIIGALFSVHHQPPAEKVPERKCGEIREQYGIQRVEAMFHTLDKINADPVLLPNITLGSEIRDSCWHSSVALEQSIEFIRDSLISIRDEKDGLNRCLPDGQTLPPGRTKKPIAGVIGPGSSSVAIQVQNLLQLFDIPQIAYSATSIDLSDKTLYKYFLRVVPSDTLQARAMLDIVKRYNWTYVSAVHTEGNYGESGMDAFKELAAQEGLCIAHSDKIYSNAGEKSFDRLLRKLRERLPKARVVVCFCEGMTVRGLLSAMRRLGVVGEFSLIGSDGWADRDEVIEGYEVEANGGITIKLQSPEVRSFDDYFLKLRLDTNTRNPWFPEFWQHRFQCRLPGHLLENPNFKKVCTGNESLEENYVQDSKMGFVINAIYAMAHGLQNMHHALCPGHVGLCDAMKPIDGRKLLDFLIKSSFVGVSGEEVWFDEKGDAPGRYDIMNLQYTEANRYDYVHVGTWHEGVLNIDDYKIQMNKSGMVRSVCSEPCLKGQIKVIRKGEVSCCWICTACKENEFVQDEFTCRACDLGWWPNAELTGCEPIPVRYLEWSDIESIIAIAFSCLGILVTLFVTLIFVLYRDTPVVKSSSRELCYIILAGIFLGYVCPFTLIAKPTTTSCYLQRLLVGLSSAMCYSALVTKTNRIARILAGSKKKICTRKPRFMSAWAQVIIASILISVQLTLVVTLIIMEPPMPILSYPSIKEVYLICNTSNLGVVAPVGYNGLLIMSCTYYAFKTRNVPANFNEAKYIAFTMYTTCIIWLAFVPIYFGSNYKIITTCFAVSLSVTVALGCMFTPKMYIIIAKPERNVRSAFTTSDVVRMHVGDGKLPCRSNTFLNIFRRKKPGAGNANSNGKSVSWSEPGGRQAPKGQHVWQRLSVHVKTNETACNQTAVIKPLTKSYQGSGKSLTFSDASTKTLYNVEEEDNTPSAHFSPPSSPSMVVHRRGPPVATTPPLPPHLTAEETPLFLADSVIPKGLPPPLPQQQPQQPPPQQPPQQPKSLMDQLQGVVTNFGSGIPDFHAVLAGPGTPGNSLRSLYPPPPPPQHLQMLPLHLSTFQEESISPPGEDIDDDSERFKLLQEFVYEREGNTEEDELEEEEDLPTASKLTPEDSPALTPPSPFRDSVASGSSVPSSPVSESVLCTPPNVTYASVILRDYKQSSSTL
Sequence of Metabotropic glutamate receptor 7 (P35400 whole entry): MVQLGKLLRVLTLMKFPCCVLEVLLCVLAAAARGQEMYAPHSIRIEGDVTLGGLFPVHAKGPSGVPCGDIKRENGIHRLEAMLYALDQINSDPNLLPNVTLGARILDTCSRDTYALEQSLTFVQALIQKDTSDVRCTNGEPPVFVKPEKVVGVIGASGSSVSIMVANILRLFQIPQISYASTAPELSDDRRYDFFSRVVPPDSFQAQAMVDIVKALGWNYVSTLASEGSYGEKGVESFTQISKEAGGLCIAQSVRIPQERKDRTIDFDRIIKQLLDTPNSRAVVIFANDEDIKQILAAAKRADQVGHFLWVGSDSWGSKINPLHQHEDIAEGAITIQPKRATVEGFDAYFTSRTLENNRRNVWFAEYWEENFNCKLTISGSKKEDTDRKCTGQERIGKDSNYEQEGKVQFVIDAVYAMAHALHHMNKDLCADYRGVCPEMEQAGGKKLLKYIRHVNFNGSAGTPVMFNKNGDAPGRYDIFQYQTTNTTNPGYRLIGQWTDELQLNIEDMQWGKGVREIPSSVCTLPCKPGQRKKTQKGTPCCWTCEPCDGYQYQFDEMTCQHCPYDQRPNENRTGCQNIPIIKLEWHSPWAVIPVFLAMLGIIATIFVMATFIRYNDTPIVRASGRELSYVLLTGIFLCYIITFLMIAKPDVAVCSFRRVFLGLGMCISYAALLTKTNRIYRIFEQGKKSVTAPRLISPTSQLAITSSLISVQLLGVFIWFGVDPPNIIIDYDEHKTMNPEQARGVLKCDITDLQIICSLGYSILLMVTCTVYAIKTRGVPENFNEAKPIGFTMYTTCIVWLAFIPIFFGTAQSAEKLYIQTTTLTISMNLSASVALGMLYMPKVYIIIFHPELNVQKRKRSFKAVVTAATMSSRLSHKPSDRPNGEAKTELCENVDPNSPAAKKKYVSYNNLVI
Sequence of Metabotropic glutamate receptor 4 (P31423 whole entry): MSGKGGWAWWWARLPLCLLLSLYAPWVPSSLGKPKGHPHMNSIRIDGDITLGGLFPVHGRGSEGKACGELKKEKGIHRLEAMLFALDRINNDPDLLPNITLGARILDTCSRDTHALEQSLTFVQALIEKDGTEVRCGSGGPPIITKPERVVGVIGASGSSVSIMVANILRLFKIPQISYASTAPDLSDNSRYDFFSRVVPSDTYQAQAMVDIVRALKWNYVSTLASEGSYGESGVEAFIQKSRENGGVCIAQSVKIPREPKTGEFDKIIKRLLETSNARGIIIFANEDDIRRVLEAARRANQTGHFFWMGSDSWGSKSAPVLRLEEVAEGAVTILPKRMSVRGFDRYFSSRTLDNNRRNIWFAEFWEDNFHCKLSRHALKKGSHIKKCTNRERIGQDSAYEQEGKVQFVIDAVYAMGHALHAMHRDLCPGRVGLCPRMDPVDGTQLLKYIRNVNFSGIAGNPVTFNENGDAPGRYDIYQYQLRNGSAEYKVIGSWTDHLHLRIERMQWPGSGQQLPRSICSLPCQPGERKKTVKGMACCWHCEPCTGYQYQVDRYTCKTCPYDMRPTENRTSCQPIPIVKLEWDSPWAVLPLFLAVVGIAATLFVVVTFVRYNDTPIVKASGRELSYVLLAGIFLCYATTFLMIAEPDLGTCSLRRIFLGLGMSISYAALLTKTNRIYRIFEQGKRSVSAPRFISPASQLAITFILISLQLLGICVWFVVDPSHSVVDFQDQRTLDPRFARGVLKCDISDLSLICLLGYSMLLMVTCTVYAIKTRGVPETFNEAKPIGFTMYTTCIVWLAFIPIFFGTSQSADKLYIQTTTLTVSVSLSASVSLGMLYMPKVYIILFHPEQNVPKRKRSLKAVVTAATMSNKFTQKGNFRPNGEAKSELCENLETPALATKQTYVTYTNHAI

Row | SMILES | pEC50 [1] | pEC50 [2] | pEC50 [3] | pEC50 [4] | pEC50 [5] | pEC50 [6] | pEC50 [7] | pIC50 (Glutamate NMDA receptor)
1 | N[C@@H](CCCC(=O)O)C(=O)O [(S)-2-AMINOADIPIC ACID] | 4.46 | < 2.52 | < 3.00 | 3.85 |  |  |  | 
2 | Cc1onc(O)c1CCC(N)C(=O)O (stereo not given) | < 3.00 | < 2.52 | < 3.00 | 4.09 |  |  |  | 
3 | N[C@H](CCC(=O)O)C(=O)O [D-GLUTAMATE] |  | 4.92 |  |  | 2.27 | 5.05 |  | 
4 | N[C@@H](CCP(=O)(O)O)C(=O)O | 3.00 | 6.04 | 3.00 | 6.24 | 3.60 |  | < 3.00 | 
5 | Cc1o[nH]c(=O)c1CC[C@@H](N)C(=O)O | < 3.00 | < 3.00 | < 3.00 | < 3.00 | < 2.30 | < 3.00 | < 3.00 | 3.88
6 | Cc1onc(O)c1CC[C@H](N)C(=O)O | < 3.00 | < 3.00 | < 3.00 | 4.24 | < 2.30 | < 3.00 | < 3.00 | 
7 | N[C@H](CCCC(=O)O)C(=O)O | < 3.00 |  | < 3.00 | < 3.00 |  |  |  | 
